# Assay results published in publication PMC10527432 (Cell, 2023).
# Entries after “also recorded” stand apart in the source; their conditions may differ. Like-named read-outs stand apart in the source and are kept apart here.
# Assays:
# [1] = tested on: synthetic α-Syn aggregates and Aβ fibrils; conditions: cited from earlier work
# [2] = tested on: α-Syn aggregates in primary neurons; assay: Fluorescence staining of primary neurons containing α-Syn aggregates; assay type: cell-based, rat; conditions: AAV-α-Syn + α-Syn PFFs, fluorescence microscopy
# Summary of the method: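 Primary embryonic rat neurons were cultured at 37 °C in 5% CO2 and infected with AAV-α-Syn at DIV7. At DIV12 they received sonicated α-Syn PFFs at 100 ng/ml final, with monomer as control. Test compound was then added and binding to the intracellular aggregates was assessed by fluorescence microscopy.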
# Aβ plaques or NFTs in AD = assay: Counter-staining of AD patient brain sections; set-up: species or system human; conditions: AD patients
# Tau PFFs = Tau PFFs (Homo sapiens, UniProt P10636); assay: Fibril binding assay; conditions: fluorescence; 0.08 μM fibrils, 5 μM compound; regardless of 3R or 4R Tau
# Tau PFFs, sequence (P10636 1-441 isoform P10636-8): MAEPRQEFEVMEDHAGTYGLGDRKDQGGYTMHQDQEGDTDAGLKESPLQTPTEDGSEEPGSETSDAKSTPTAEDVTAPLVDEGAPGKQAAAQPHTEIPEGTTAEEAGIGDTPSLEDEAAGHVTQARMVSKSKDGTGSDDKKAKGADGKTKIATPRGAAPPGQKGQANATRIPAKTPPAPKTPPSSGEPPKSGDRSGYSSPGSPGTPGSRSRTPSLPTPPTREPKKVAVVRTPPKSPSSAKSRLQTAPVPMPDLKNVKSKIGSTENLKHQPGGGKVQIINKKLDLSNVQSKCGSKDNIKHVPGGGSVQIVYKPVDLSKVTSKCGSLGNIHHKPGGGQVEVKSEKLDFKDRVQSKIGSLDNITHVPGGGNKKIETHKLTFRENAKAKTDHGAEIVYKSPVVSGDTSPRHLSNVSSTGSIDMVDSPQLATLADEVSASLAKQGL
# Summary of the method: (§1)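 In the fluorescence screen, test compound (5 μM) in 50 mM Tris-HCl, 50 mM NaCl, pH 7.4 was added to fibrils or monomers (0.08 μM) in triplicate wells. Fluorescence was read at each compound's own excitation/emission wavelengths. α-Syn fibrils were commercial, dissolved to 1 mg/ml in PBS. Tau PFFs were assembled from 3 mg/mL protein with 12.5 μM heparin for 7 days at 37 °C with shaking; mixed 3R-4R fibrils used 0N3R and 2N4R at 1.5 mg/ml each.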
# [3] = In vivo pharmacokinetics study in mice, i.v.; conditions: i.v. 5 mg/kg
# Summary of the method: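 Male ICR mice received 5 mg/kg i.v. Test compound was measured in plasma and brain homogenates at successive time points, with 3 mice per time point. Brain/plasma ratios, plasma half-life and clearance were derived; data are mean ± SD.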
# [4] = target: α-Syn pathology in DLB and MSA patient brain (Homo sapiens, UniProt P37840); assay: Staining of DLB and MSA patient brain sections; conditions: DLB and MSA patients
# [5] = tested on: α-Syn deposits in mouse brain sections; assay: Staining of mouse brain sections containing α-Syn deposits; conditions: SNCA transgenic mice treated with rotenone
# [6] = target: α-Syn deposits in mouse brain sections (Homo sapiens, UniProt P37840, A53T); assay: as above; conditions: SN of AAV-α-Syn A53T-injected mice
# [7] = target: aggregated α-Syn in PD brains (Homo sapiens, UniProt P37840); assay: In vitro competition assay against [3H]BF-227 in postmortem PD brain tissue; assay type: binding; conditions: read-out: Ki against [3H]BF227; postmortem PD brain tissue homogenate
# Summary of the method: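 Postmortem PD brain homogenate (α-Syn aggregates, no other amyloid) was used at a final 100 μg tissue/mL in PBS/0.1% BSA, pH 7.0. Unlabeled test compound (0.1–1000 nM; 0.25% DMSO final) was combined with [3H]BF-227 solution (~2 nM). 100% inhibition was defined by displacement with 1 μM unlabeled compound. Each concentration was run in triplicate, giving Ki.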
# [8] = target: aggregated α-Syn in PD/DLB patients (Homo sapiens, UniProt P37840); assay: Saturation binding assay with insoluble α-Syn fraction from PD/DLB brain
# Summary of the method: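 Insoluble α-Syn was extracted from frozen PD and DLB brain in 50 mM Tris-HCl pH 7.4, 800 mM NaCl, 10 mM NaF, 5 mM EDTA at 100,000 × g. Pellets were re-extracted with buffer containing 1% Triton X-100, then 1% Triton X-100 plus 30% sucrose. A final 1% sarkosyl step ran overnight, followed by a 100,000 × g spin.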
# Aβ PFFs = Aβ PFFs (Homo sapiens, UniProt P05067); assay: Fibril binding assay; conditions: fluorescence; 0.08 μM fibrils, 5 μM compound
# Aβ PFFs, sequence (P05067 672-713 limits assumed): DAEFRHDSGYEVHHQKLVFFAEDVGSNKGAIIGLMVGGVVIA
# Toxicology test in mice = assay type: in vivo; conditions: C57BL/6 mice
# Aβ plaques or NFTs = assay: Counter-staining of mouse brain sections; conditions: Tau P301S, 5xFAD, 3xTg mice
# Summary of the method: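 Cortical slices from 14-month-old 3xTg, 6-month-old Tau P301S and 12-month-old 5xFAD mice were fixed and incubated with primary antibodies for 12 h at 4 °C. Alexa Fluor-conjugated secondary antibodies were applied for 3 h at room temperature, with DAPI (1 μg/ml) nuclear counterstain. Slices were imaged by confocal microscopy.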
# [9] = target: α-Syn deposits in PD/DLB brain homogenates (Homo sapiens, UniProt P37840); assay type: binding
# Summary of the method: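 Brain lysates from 4 control and 4 patient cases were normalized for aggregate levels by pS129 western blot. Homogenates (0.2 mg/ml) were incubated with [18F]-labelled test compound (5–900 nM) for 1 h at 37 °C in 50 mM Tris-HCl, 50 mM NaCl, 0.5% sodium ascorbate, pH 7.4. Samples were then filtered, washed twice and counted by scintillation.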
# α-Syn aggregates = α-Syn aggregates (Homo sapiens, UniProt P37840, A53T); assay: Ex vivo staining after i.v. F0502B in AAV-α-Syn A53T mice; set-up: species or system mouse; conditions: 2 mg/kg i.v., 2 h
# Summary of the method: (§2)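 Eight-month-old mice received test compound at 2 mg/kg via the tail vein, and brain sections were prepared 2 h later. Sections were stained with anti-Aβ, anti-p-Tau (AT8), anti-p-α-Syn S129 and ThS, and co-localization was assessed. Cortex was examined for 5xFAD, 3xTg and Tau P301S mice. SN was examined for mice given unilateral stereotaxic AAV9-α-Syn A53T into SN at 3 months.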
# α-Syn PFFs = α-Syn PFFs (Homo sapiens, UniProt P37840); assay: Fibril binding assay; conditions: fluorescence, 0.08 μM fibrils, 5 μM compound
# Summary of the method: as §1
# Aβ or Tau aggregates = assay: Ex vivo staining after i.v. F0502B in 5xFAD, 3xTg, Tau P301S mice; set-up: species or system mouse; conditions: 2 mg/kg i.v., 2 h
# Summary of the method: as §2
# Tau fibrils = Tau fibrils (Homo sapiens, UniProt P10636); assay: [18F]-F0502B saturation binding assay with Tau PFFs; conditions: read-out: KD, Tau fibrils, 1 μM PFFs
# Tau fibrils, sequence (P10636 1-441 isoform P10636-8): as the sequence (P10636 1-441 isoform P10636-8) above
# Summary of the method: (§3)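 PFFs (1 μM) were incubated with [18F]-labelled test compound (5–900 nM) for 1 h at 37 °C in 30 mM Tris-HCl pH 7.4, 0.1% BSA, 0.5% sodium ascorbate. Nonspecific binding was defined with 2 μM unlabeled compound. Samples were filtered, washed twice and counted by scintillation, in duplicate. Kd and Bmax were obtained by nonlinear fit to Y = Bmax*X/(X+Kd).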
# Aβ1–42 fibrils = Aβ1–42 fibrils (Homo sapiens, UniProt P05067); assay: [18F]-F0502B saturation binding assay with Aβ PFFs; conditions: read-out: KD, Aβ fibrils, 1 μM PFFs
# Aβ1–42 fibrils, sequence (P05067 672-713 limits assumed): as the sequence (P05067 672-713 limits assumed) above
# Summary of the method: as §3
# α-Syn fibrils = α-Syn fibrils (Homo sapiens, UniProt P37840); assay: [18F]-F0502B saturation binding assay with α-Syn PFFs; conditions: read-out: KD, α-Syn fibrils, 1 μM PFFs
# Summary of the method: as §3
# [10] = target: Tau fibrils in AD patients (Homo sapiens, UniProt P10636); assay: Saturation binding assay with insoluble Tau fraction from AD brain
# Tau fibrils in AD patients, sequence (P10636 623-708 limits assumed): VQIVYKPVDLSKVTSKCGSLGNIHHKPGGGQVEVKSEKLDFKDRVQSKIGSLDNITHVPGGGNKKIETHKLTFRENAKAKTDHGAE
# Summary of the method: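 Insoluble Tau was extracted from AD brain in 10 mM Tris-HCl pH 7.4, 0.8 M NaCl, 1 mM EGTA, 10% sucrose. Sequential centrifugations up to 100,000 × g were performed at 4 °C. The pellet was resuspended in 20 mM Tris-HCl pH 7.4, 100 mM NaCl and run over a Superose 6 column.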
# [11] = target: Aβ fibrils in AD patients (Homo sapiens, UniProt P05067); assay: Saturation binding assay with insoluble Aβ fraction from AD brain
# Aβ fibrils in AD patients, sequence (P05067 672-711 limits assumed): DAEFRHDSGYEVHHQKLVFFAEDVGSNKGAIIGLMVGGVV
# Summary of the method: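 Insoluble Aβ was extracted from AD gray matter by homogenization in 0.32 M sucrose, mesh sieving, and centrifugation in 1 M sucrose. This was followed by collagenase/dispase (2 mg/ml) digestion for 16 h at 37 °C and a discontinuous 1.05–1.8 M sucrose gradient.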
# [12] = target: LBs in human brain sections (Homo sapiens, UniProt P37840); assay: Autoradiography with human brain slices; assay type: binding; conditions: PD versus AD patients; 4 nM tracer
# Summary of the method: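 Post-mortem human brain slices, stored at −20 °C, were preincubated in PBS + 0.1% BSA (pH 7.4) to reach room temperature. They were then incubated with [18F]-labelled tracer at room temperature for 30 min, rinsed in cold buffer and once in distilled water, and dried. Slices were exposed to imaging plates for 3 h before development.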
# [13] = tested on: α-Syn aggregates in macaque brain; assay: PET imaging in non-human primate PD models; assay type: in vivo, rhesus macaques; conditions: control macaques
# [14] = target: α-Syn aggregates in macaque brain (Homo sapiens, UniProt P37840, A53T); assay: PET imaging in non-human primate PD models; assay type: in vivo, rhesus macaques; conditions: macaques injected with AAV-α-Syn A53T
# α-Syn aggregation = conditions: cited from earlier work
compound,measurement,setting,value
CN(C)c1ncc(/C=C/c2nc3ccc(OCCF)cc3o2)s1 [BF-227],binding to α-Syn aggregates and Aβ fibrils in vitro,[1],binds to both synthetic α-Syn aggregates and Aβ fibrils in vitro
Cc1cc2nc(/C=C/c3ccc(O)c(Br)c3)sc2cc1N(C)CCOCCF [F0502B],signals in neurons with α-Syn aggregates,[2],specific association of F0502B with α-Syn aggregates
same,staining of Aβ plaques or NFTs in AD brains,Aβ plaques or NFTs in AD,but not Aβ plaques or NFTs
same,binding to Tau fibrils,Tau PFFs,poorly bound
same,Cl rate,[3],approximately 33.6 L/h/kg
same,plasma half-life t1/2,[3],6.9 min
same,brain versus plasma (B/P) ratio,[3]; 1 min,0.106
same,brain versus plasma (B/P) ratio,[3]; 1 h,13.37
same,staining of α-Syn pathology in patient brain slides,[4],specific association of F0502B with α-Syn aggregates
same,staining of α-Syn inclusions,[5],stained the α-Syn inclusions that were positive for p-S129 and 5G4
same,staining of α-Syn deposits in mouse brain sections,[6],specific association of F0502B with α-Syn aggregates
same,Ki,[7],3.4 nM
same,Kd,"[8]; read-out: KD, aggregated α-Syn in DLB patients, DLB",6.23 nM
same,Kd,"[8]; read-out: KD, aggregated α-Syn in PD patients, PD",3.68 nM
same,binding to Aβ fibrils,Aβ PFFs,poorly bound
same,effect on complete cell count or liver/renal functions,Toxicology test in mice,did not alter complete cell count or liver/renal functions
same,staining of Aβ plaques or NFTs in mouse brain sections,Aβ plaques or NFTs,but not Aβ plaques or NFTs; also recorded: weakly associated with Aβ aggregates
same,Kd,"[9]; read-out: KD for α-Syn deposits in PD brains, PD brains",4.26 to 7.32 nM
same,Kd,"[9]; read-out: Kd, DLB brain homogenates, unfractionated human DLB brain homogenates",9.79 nM
same,Kd,"[9]; read-out: Kd, PD brain homogenates, unfractionated human PD brain homogenates",4.26 nM
same,ex vivo staining of α-Syn aggregates after i.v. injection,α-Syn aggregates,selectively stains α-Syn aggregates
same,binding selectivity toward α-Syn PFFs versus Aβ and Tau PFFs,α-Syn PFFs; counter screening,stronger binding affinity with α-Syn PFFs than with Aβ and Tau PFFs
same,binding activities toward α-Syn PFFs,α-Syn PFFs; ThT positive control,specifically bound α-Syn fibrils
same,ex vivo staining of Aβ or Tau aggregates after i.v. injection,Aβ or Tau aggregates,not Aβ or Tau aggregates
Cc1cc2nc(/C=C/c3ccc(O)c(Br)c3)sc2cc1N(C)CCOCCF [[^18F]-F0502B],Kd,Tau fibrils,120 nM
same,Kd,Aβ1–42 fibrils,109 nM
same,Kd,α-Syn fibrils,11 nM
same,Kd,"[10]; read-out: KD, Tau fibrils in AD patients",151 nM
same,Kd,"[11]; read-out: KD, Aβ fibrils in AD patients",108 nM
Cc1cc2nc(/C=C/c3ccc(O)c(Br)c3)sc2cc1N(C)CCOCC[18F] [[^18F]-F0502B],autoradiographic binding to human brain sections,[12],selectively associated with LBs in brain sections from PD but not AD patients
same,"Bmax, aggregated α-Syn in DLB patients",[8]; DLB,12.30 fmol/nmol
same,"Bmax, aggregated α-Syn in PD patients",[8]; PD,14.95 fmol/nmol
same,"Bmax, Tau fibrils in AD patients",[10],1.14 fmol/nmol
same,"Bmax, Aβ fibrils in AD patients",[11],2.34 fmol/nmol
same,PET signal in brain,[13],devoid of radiotracer retention
same,PET signal in brain,[14],demonstrable signals in the striatal regions
same,specific binding in PD/AD/healthy control tissues,"[9]; total and nonspecific binding curves, frontal cortex",only specific binding with PD tissues but not AD or control tissues
Oc1ccc(-c2cc(-c3cccc(Br)c3)n[nH]2)cc1O [anle138c],inhibition of α-Syn aggregation,α-Syn aggregation,complete the inhibition of α-Syn aggregation; also recorded: strong inhibition of α-Syn aggregation
"thioflavin-S [ThS, reference compound]",staining of α-Syn deposits in mouse brain sections,[6],stained all of these aggregates
same,staining of Aβ plaques or NFTs in mouse brain sections,Aβ plaques or NFTs,stained all of these aggregates
